Assay results reported in ChEMBL document CHEMBL4689842, “EUbOPEN Chemogenomics Library wave 1” (2021).
“And” between values parts separate entries of the source, which are not always exact repeats. Equal entries are not always repeated.

System: U2OS
Assay: Multiplex assay against U2OS
Format: toxicity, cell-based
Details: human
Method in brief: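 Four dyes were applied at seeding to live cells: Hoechst33342, BioTracker Green Microtubule Cytoskeleton Dye, MitoTracker Red and Annexin V Alexa Fluor 680. Imaging after compound addition used a CQ1 microscope at 37°C and 5% CO2. CellPathfinder machine-learning gating then sorted cells into Hoechst high-intensity objects or normal cells, normal cells into healthy, pyknosed or fragmented nuclei, and pyknosed cells into mitotic or apoptotic, with tubulin, mitochondrial-mass and membrane-permeability phenotypes given as per cents of healthy-nucleus cells.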

[1] = 12 h, 1 µM, compound concentration 1 uM, replicate 1
[2] = 12 h, 1 µM, compound concentration 1 uM, replicate 2
[3] = 12 h, 10 µM, compound concentration 10 uM, replicate 1
[4] = 12 h, 10 µM, compound concentration 10 uM, replicate 2
[5] = 24 h, 1 µM, compound concentration 1 uM, replicate 1
[6] = 24 h, 1 µM, compound concentration 1 uM, replicate 2
[7] = 24 h, 10 µM, compound concentration 10 uM, replicate 1
[8] = 24 h, 10 µM, compound concentration 10 uM, replicate 2
[9] = 48 h, 10 µM, compound concentration 10 uM, replicate 1
[10] = 48 h, 10 µM, compound concentration 10 uM, replicate 2
[11] = 48 h, 1 µM, compound concentration 1 uM, replicate 1
[12] = 48 h, 1 µM, compound concentration 1 uM, replicate 2

## COc1cc2nccc(Oc3ccc(NC(=O)Nc4cc(C)on4)c(Cl)c3)c2cc1OC.O
[1]
  Population Apoptotic (%): 50% and 42%
  Population Fragmented Nuclei (%): 7% and 3%
  Population Healthy Nuclei (%): 86% and 89%
  Population Membrane Permeable-Phenotype (%): 26%
  Population Mitotic Cells (%): 50% and 57%
  Population Normal (%): 95% and 98%
  Population Pyknosed Nuclei (%): 6% and 7%
  Total Cell Count: 193 and 192
[2]
  Population Apoptotic (%): 0%
  Population Fragmented Nuclei (%): 10% and 8%
  Population Healthy Nuclei (%): 77% and 91%
  Population Hoechst High Intensity Objects (%): 6% and 14%
  Population Membrane Permeable-Phenotype (%): 25% and 19%
  Population Mitochondria Different-Phenotype (%): 61% and 24%
  Population Mitotic Cells (%): 0%
  Population Normal (%): 93% and 85%
  Population Pyknosed Nuclei (%): 12% and 0%
  Population Tubulin-Different-Phenotype (%): 19%
  Total Cell Count: 132 and 71
[3]
  Population Apoptotic (%): 70%
  Population Fragmented Nuclei (%): 16%
  Population Healthy Nuclei (%): 57%
  Population Hoechst High Intensity Objects (%): 11%
  Population Membrane Permeable-Phenotype (%): 25%
  Population Mitochondria Different-Phenotype (%): 96%
  Population Mitotic Cells (%): 30%
  Population Normal (%): 88%
  Population Pyknosed Nuclei (%): 25%
  Population Tubulin-Different-Phenotype (%): 100%
  Total Cell Count: 152
[4]
  Population Apoptotic (%): 71%
  Population Fragmented Nuclei (%): 11%
  Population Healthy Nuclei (%): 75%
  Population Hoechst High Intensity Objects (%): 3%
  Population Membrane Permeable-Phenotype (%): 36%
  Population Mitochondria Different-Phenotype (%): 97%
  Population Mitotic Cells (%): 28%
  Population Normal (%): 96%
  Population Pyknosed Nuclei (%): 12%
  Population Tubulin-Different-Phenotype (%): 97%
  Total Cell Count: 58
[5]
  Population Apoptotic (%): 73% and 33%
  Population Healthy Nuclei (%): 62% and 92%
  Population Membrane Permeable-Phenotype (%): 42% and 15%
  Population Mitotic Cells (%): 26% and 66%
  Population Normal (%): 95% and 98%
  Total Cell Count: 272 and 251
[6]
  Population Apoptotic (%): 83% and 100%
  Population Fragmented Nuclei (%): 17% and 9%
  Population Healthy Nuclei (%): 58% and 89%
  Population Hoechst High Intensity Objects (%): 15% and 9%
  Population Membrane Permeable-Phenotype (%): 47% and 17%
  Population Mitotic Cells (%): 16% and 0%
  Population Normal (%): 84% and 90%
  Population Pyknosed Nuclei (%): 24% and 0%
  Total Cell Count: 159 and 78
[7]
  Population Apoptotic (%): 82%
  Population Fragmented Nuclei (%): 28%
  Population Healthy Nuclei (%): 42%
  Population Hoechst High Intensity Objects (%): 8%
  Population Membrane Permeable-Phenotype (%): 61%
  Population Mitochondria Different-Phenotype (%): 98%
  Population Mitotic Cells (%): 17%
  Population Normal (%): 91%
  Population Pyknosed Nuclei (%): 29%
  Population Tubulin-Different-Phenotype (%): 100%
  Total Cell Count: 142
[8]
  Population Apoptotic (%): 92%
  Population Fragmented Nuclei (%): 16%
  Population Healthy Nuclei (%): 60%
  Population Hoechst High Intensity Objects (%): 3%
  Population Membrane Permeable-Phenotype (%): 67%
  Population Mitochondria Different-Phenotype (%): 100%
  Population Mitotic Cells (%): 7%
  Population Normal (%): 96%
  Population Pyknosed Nuclei (%): 23%
  Population Tubulin-Different-Phenotype (%): 97%
  Total Cell Count: 58
[9]
  Population Apoptotic (%): 91%
  Population Fragmented Nuclei (%): 41%
  Population Healthy Nuclei (%): 15%
  Population Hoechst High Intensity Objects (%): 13%
  Population Membrane Permeable-Phenotype (%): 86%
  Population Mitochondria Different-Phenotype (%): 100%
  Population Mitotic Cells (%): 8%
  Population Normal (%): 86%
  Population Pyknosed Nuclei (%): 42%
  Population Tubulin-Different-Phenotype (%): 100%
  Total Cell Count: 153
[10]
  Population Apoptotic (%): 87%
  Population Fragmented Nuclei (%): 13%
  Population Healthy Nuclei (%): 67%
  Population Hoechst High Intensity Objects (%): 15%
  Population Membrane Permeable-Phenotype (%): 96%
  Population Mitotic Cells (%): 12%
  Population Normal (%): 84%
  Population Pyknosed Nuclei (%): 18%
  Total Cell Count: 62

## C[C@@H](NCCCc1cccc(C(F)(F)F)c1)c1cccc2ccccc12.Cl [CINACALCET HYDROCHLORIDE]
[1]
  Population Fragmented Nuclei (%): 6%
  Population Healthy Nuclei (%): 79%
  Population Hoechst High Intensity Objects (%): 5%
  Population Membrane Permeable-Phenotype (%): 4%
  Population Mitochondria Different-Phenotype (%): 30%
  Population Normal (%): 94%
  Population Pyknosed Nuclei (%): 13%
  Population Tubulin-Different-Phenotype (%): 40%
  Total Cell Count: 184
[2]
  Population Apoptotic (%): 33%
  Population Fragmented Nuclei (%): 10%
  Population Healthy Nuclei (%): 76%
  Population Hoechst High Intensity Objects (%): 9%
  Population Membrane Permeable-Phenotype (%): 11%
  Population Mitochondria Different-Phenotype (%): 22%
  Population Mitotic Cells (%): 66%
  Population Normal (%): 90%
  Population Pyknosed Nuclei (%): 12%
  Population Tubulin-Different-Phenotype (%): 36%
  Total Cell Count: 52
[3]
  Population Apoptotic (%): 41%
  Population Fragmented Nuclei (%): 14%
  Population Healthy Nuclei (%): 60%
  Population Hoechst High Intensity Objects (%): 9%
  Population Membrane Permeable-Phenotype (%): 22%
  Population Mitotic Cells (%): 58%
  Population Normal (%): 90%
  Population Pyknosed Nuclei (%): 24%
  Population Tubulin-Different-Phenotype (%): 98%
  Total Cell Count: 155
[4]
  Population Apoptotic (%): 88%
  Population Fragmented Nuclei (%): 20%
  Population Healthy Nuclei (%): 23%
  Population Hoechst High Intensity Objects (%): 7%
  Population Membrane Permeable-Phenotype (%): 33%
  Population Mitochondria Different-Phenotype (%): 93%
  Population Mitotic Cells (%): 11%
  Population Normal (%): 92%
  Population Pyknosed Nuclei (%): 55%
  Population Tubulin-Different-Phenotype (%): 93%
  Total Cell Count: 68
[5]
  Population Apoptotic (%): 29%
  Population Fragmented Nuclei (%): 5%
  Population Healthy Nuclei (%): 82%
  Population Hoechst High Intensity Objects (%): 3%
  Population Membrane Permeable-Phenotype (%): 4%
  Population Mitochondria Different-Phenotype (%): 20%
  Population Mitotic Cells (%): 70%
  Population Normal (%): 96%
  Population Pyknosed Nuclei (%): 12%
  Population Tubulin-Different-Phenotype (%): 20%
  Total Cell Count: 205
[6]
  Population Apoptotic (%): 36%
  Population Fragmented Nuclei (%): 8%
  Population Healthy Nuclei (%): 69%
  Population Hoechst High Intensity Objects (%): 7%
  Population Membrane Permeable-Phenotype (%): 5%
  Population Mitochondria Different-Phenotype (%): 26%
  Population Mitotic Cells (%): 63%
  Population Normal (%): 92%
  Population Pyknosed Nuclei (%): 22%
  Population Tubulin-Different-Phenotype (%): 17%
  Total Cell Count: 53
[7]
  Population Apoptotic (%): 72%
  Population Fragmented Nuclei (%): 14%
  Population Healthy Nuclei (%): 51%
  Population Hoechst High Intensity Objects (%): 6%
  Population Membrane Permeable-Phenotype (%): 46%
  Population Mitochondria Different-Phenotype (%): 97%
  Population Mitotic Cells (%): 28%
  Population Normal (%): 93%
  Population Pyknosed Nuclei (%): 34%
  Population Tubulin-Different-Phenotype (%): 100%
  Total Cell Count: 157
[8]
  Population Apoptotic (%): 92%
  Population Fragmented Nuclei (%): 15%
  Population Healthy Nuclei (%): 32%
  Population Hoechst High Intensity Objects (%): 24%
  Population Membrane Permeable-Phenotype (%): 52%
  Population Mitochondria Different-Phenotype (%): 88%
  Population Mitotic Cells (%): 7%
  Population Normal (%): 75%
  Population Pyknosed Nuclei (%): 51%
  Population Tubulin-Different-Phenotype (%): 82%
  Total Cell Count: 69
[11]
  Population Apoptotic (%): 38%
  Population Fragmented Nuclei (%): 8%
  Population Healthy Nuclei (%): 80%
  Population Hoechst High Intensity Objects (%): 2%
  Population Membrane Permeable-Phenotype (%): 3%
  Population Mitochondria Different-Phenotype (%): 11%
  Population Mitotic Cells (%): 61%
  Population Normal (%): 97%
  Population Pyknosed Nuclei (%): 11%
  Population Tubulin-Different-Phenotype (%): 16%
  Total Cell Count: 293
[12]
  Population Apoptotic (%): 54%
  Population Fragmented Nuclei (%): 14%
  Population Healthy Nuclei (%): 70%
  Population Hoechst High Intensity Objects (%): 6%
  Population Membrane Permeable-Phenotype (%): 8%
  Population Mitochondria Different-Phenotype (%): 18%
  Population Mitotic Cells (%): 45%
  Population Normal (%): 93%
  Population Pyknosed Nuclei (%): 15%
  Population Tubulin-Different-Phenotype (%): 12%
  Total Cell Count: 75
[9]
  Population Apoptotic (%): 70%
  Population Fragmented Nuclei (%): 26%
  Population Healthy Nuclei (%): 33%
  Population Hoechst High Intensity Objects (%): 7%
  Population Membrane Permeable-Phenotype (%): 58%
  Population Mitochondria Different-Phenotype (%): 96%
  Population Mitotic Cells (%): 29%
  Population Normal (%): 92%
  Population Pyknosed Nuclei (%): 39%
  Population Tubulin-Different-Phenotype (%): 98%
  Total Cell Count: 176
[10]
  Population Apoptotic (%): 91%
  Population Fragmented Nuclei (%): 18%
  Population Healthy Nuclei (%): 35%
  Population Hoechst High Intensity Objects (%): 22%
  Population Membrane Permeable-Phenotype (%): 78%
  Population Mitochondria Different-Phenotype (%): 89%
  Population Mitotic Cells (%): 8%
  Population Normal (%): 77%
  Population Pyknosed Nuclei (%): 45%
  Population Tubulin-Different-Phenotype (%): 94%
  Total Cell Count: 68
